Assay outcomes from PubChem.
Beta2AR agonist: activates human beta-2 adrenergic receptor causing internalization; Am2.2-beta2AR cells, FAP receptor internalization, flow cytometry; actives 0.43% (n = 340,000); P07550; AID 504454; response, % (no concentration beside the values);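 active = response above a set limit, near 3 SD of response in nonfluorescent compounds, cut at about 42% in these data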
Target sequence (P07550 whole entry, looked up): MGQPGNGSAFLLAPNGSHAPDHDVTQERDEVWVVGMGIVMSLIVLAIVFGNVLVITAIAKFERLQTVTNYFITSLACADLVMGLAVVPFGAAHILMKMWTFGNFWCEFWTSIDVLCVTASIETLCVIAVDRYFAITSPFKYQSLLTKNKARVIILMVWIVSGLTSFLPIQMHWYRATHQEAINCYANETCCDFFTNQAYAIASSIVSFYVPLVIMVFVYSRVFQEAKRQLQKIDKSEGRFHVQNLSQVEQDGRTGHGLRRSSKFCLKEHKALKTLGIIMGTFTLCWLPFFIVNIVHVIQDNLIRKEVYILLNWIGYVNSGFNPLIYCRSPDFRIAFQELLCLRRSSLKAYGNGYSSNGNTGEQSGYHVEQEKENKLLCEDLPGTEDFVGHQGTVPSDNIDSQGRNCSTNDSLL
MEKK2mut PB1 HTS: signal of MEK5 binding to mutant human MEKK2 PB1 domain; percent response, % at 10 µM; AID 1530; bead flow cytometry, Alexa488-MEK5 binding to MEKK2 mutant; actives 0.35% (n = 290,000); in the data active = percent response above about 24%, passing the limit was not always enough
MEKK2wt PB1 HTS: raises or lowers MEK5 binding to wildtype human MEKK2 PB1 domain | binding response (% of control), % at 10 µM | bead flow cytometry, Alexa488-MEK5 binding to MEKK2 WT; actives lie on both sides | actives 1.1% (n = 290,000) | Q9Y2U5 | AID 1531; in the data active = binding response below about 67% or above about 130%
MEKK3 PB1 HTS: MEKK3-MEK5 PB1 interaction, increase or decrease; Q99759; bead-based flow cytometry, Alexa488-MEK5 binding to MEKK3; actives lie on both sides; 0 = blocked by unlabeled MEK5, 100 = vehicle; binding response (% of control), % at 10 µM; actives 1.4% (n = 290,000); AID 1529;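 active = binding response more than 3 SD above or below the average of its plate-row segment, actives on both sides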;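 also: Alexa488 bead fluorescence after subtracting the streptavidin-only scavenger bead signal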
Dynein transport: blocks dynein driven cargo transport along microtubules | actives 0.47% (n = 220,000) | 3617.4 mouse cells, GR-EGFP nuclear translocation imaging; test concentration mostly 20 µM; stimulated with dexamethasone, 1 µM; active compounds read low | z-score, hits read low;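 active = plate z-score of nuclear minus cytoplasmic receptor signal below a set negative limit, without overly bright fluorescence or cell loss, cut at about -3.5 in these data, passing the limit was not always enough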;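 also: z-score of nuclear minus cytoplasmic ring GR-EGFP intensity difference per well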
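Buffer or medium: tet-free, stripped-serum medium; reagent: dexamethasone at 1.0 µM final, 30 min; incubation: 48 h induction, 1 h compound, 30 min dex at 37 °C; measured by: formaldehyde fixation, Hoechst nuclear stain, 10x automated fluorescence imaging; read-out: nuclear-to-cytoplasmic GR-EGFP distribution per well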
ATG4B inhibitor: blocks human ATG4B protease cleavage of LC3 substrate; inhibition, % at 8.33 µM; AID 504462; ATG4B cleavage of LC3-PLA2, NBD-HPC fluorescence, 1 h; actives 0.51% (n = 340,000); in the data active = inhibition above about 40%
MEKK2wt confirm: raises or lowers MEK5 binding to wildtype human MEKK2, retest; bead flow cytometry, Alexa488-MEK5 binding to MEKK2 WT; actives lie on both sides; binding response (% of control), % at 10 µM; AID 1892; actives 2.4% (n = 5,900); shares compounds with MEKK3 PB1 HTS; in the data active = binding response below about 16% or above about 210%; inactive = in between
MEKK2mut confirm: signal of MEK5 binding to mutant human MEKK2, retest | shares compounds with MEKK3 PB1 HTS | bead flow cytometry, Alexa488-MEK5 binding to MEKK2 mutant | percent response, % at 10 µM | actives 2% (n = 5,900); in the data active = percent response mostly above about 71%, no sharp cut-off; inactive = mostly below about 38%;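 also: higher means compound restores mutant binding toward wildtype level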
MEKK3 confirm: MEKK3-MEK5 PB1 inhibition, single concentration confirmation; shares compounds with MEKK3 PB1 HTS; bead flow cytometry, Alexa488-MEK5 binding to MEKK3; active compounds read low; binding response (% of control), % at 10 µM; actives 1.8% (n = 5,900); AID 1894;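 active = binding response below 72% of control, or above a set upper limit, though filed actives all read lower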;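 also: 100% = DMSO only wells and 0% = binding blocked by excess unlabeled MEK5; lower values mean stronger disruption of MEK5 binding to MEKK3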
The depositor's hits bear a star; x = no result given; [ ] = another dose, or the depositor's remark. Hits are enriched below; roughly 2.9% of the tested compounds scored in any of these assays.

SMILES	Beta2AR agonist	MEKK2mut PB1 HTS	MEKK2wt PB1 HTS	MEKK3 PB1 HTS	Dynein transport	ATG4B inhibitor	MEKK2wt confirm	MEKK2mut confirm	MEKK3 confirm
CCOC(=O)C(=NC(C)C)NNc1cc(Cl)ccc1Cl	8	0	104	141*	-0.19	1	100	-1	100
CCCCCCCCC[n+]1cccc2c3ccccc3ccc21	-5	19	135*	106	1.4	3	150	29	105
C=CCNS(=O)(=O)c1cccc2cc(C(=O)O)c(O)cc12	8	9	136*	134*	-0.64	2	97	-2	96
N#Cc1cccc(NC(=O)CC2CCCCC2)c1	-6	-34	-3.0*[inhibitor]	100	-0.34	-4	97	-1	101
O=C(CSc1ccc(Cl)cc1)Nc1ccc(C2SCCS2)cc1	12	1	104	103	-0.21	-3	x	x	x
CCCCCCCC(=O)C(C)C(=O)N(C)[C@H](Cc1ccc(OC)cc1)C(=O)N(C)[C@H](C(N)=O)C(C)C (stereo partly drawn)	-7	x	x	x	x	-4	x	x	x
Cc1ccc(S(=O)(=O)N2CCCCC2)cc1NC(=O)CSc1ncccn1	-2	x	x	x	x	6	x	x	x
CCOC(=O)C1CCCN(C(=O)c2cc3cc(OC)c(OC)cc3[nH]2)C1 (stereo not drawn)	3	4	99	100	x	0	x	x	x
CCN1CCN(Cc2c(O)ccc3c2O/C(=C\C=C\c2ccccc2OC)C3=O)CC1	-1	0	95	133*	-0.82	30	92	-3	97
Cc1nn(Cc2ccccc2)c(C)c1NC(=O)CCCn1nc([N+](=O)[O-])c(Cl)c1C	-1	-3	94	90	0.62	17	x	x	x
Clc1nc(Nc2ccc(N3CCOCC3)cc2)c2ccccc2n1	-5	-10	89	98	0.29	-8	x	x	x
CNC(=O)C1CCN(S(=O)(=O)c2c(C)noc2/C=C/c2cccc(OC)c2)CC1	2	1	100	100	x	1	x	x	x
CNC(=O)N(C1=NCCCCC1)c1ccc(Br)cc1	-1	0	103	129*	-0.41	16	107	7	107
COC(=O)Cn1c(=NC(=O)c2ccc(Cl)s2)sc2cc(F)ccc21	-2	0	102	134*	0.9	-2	99	-1	98
O=C(CSc1ncn[nH]1)c1ccc2c(c1)OCCO2	-6	-7	87	77*[inhibitor]	-0.94	-2	106	4	105
CCN(CC)S(=O)(=O)c1ccc(/C=C/C(=O)OCC(=O)Nc2cccnc2Cl)cc1	9	x	x	x	x	-6	x	x	x
O=C(CCc1ccco1)CCc1ccco1	6	x	x	x	x	5	x	x	x
CC(=O)Nc1ccc(-c2c(C)cc3oc(=O)cc(-c4ccccc4)c3c2C)cc1	4	x	x	x	x	16	x	x	x
CC(C)N(C(=O)CSc1nnc(Cc2csc(Nc3ccccc3)n2)o1)C(C)C	-5	-2	90	75*[inhibitor]	-0.46	3	108	5	105
CC(C)(C)C(=O)NC(=S)NCCc1ccccc1	-10	-39	1.0*[inhibitor]	1.0*[inhibitor]	-0.54	5	102	0	105
CC1(C)CC(=O)C(C=Nc2ccncc2)=C(O)C1	3	-23	-7.0*[inhibitor]	0.0*[inhibitor]	-0.31	-1	98	-6	96
COc1ccccc1CNc1nc(-c2cc(C)n(C)c2C)cs1	18	-4	-7.0*[inhibitor]	78	-1.8	9	105	6	96
COc1cccc(NC(=O)CN(C)C(=O)CC2CCCC2)c1	-4	x	x	x	x	-8	x	x	x
O=C(Cn1c(=S)[nH]c2ncccc2c1=O)NCCc1ccccc1	x	0	96	99	1.7	x	x	x	x
CCN1C(=O)CC(C(=O)OC)=C1C	-7	1	100	102	-0.51	-7	x	x	x
SMILES	Beta2AR agonist	MEKK2mut PB1 HTS	MEKK2wt PB1 HTS	MEKK3 PB1 HTS	Dynein transport	ATG4B inhibitor	MEKK2wt confirm	MEKK2mut confirm	MEKK3 confirm
CCOc1ccccc1Nc1nc(N)nc(CN2CCCCC2C)n1 (stereo not drawn)	-6	-10	94	99	0.19	-6	x	x	x
O=C(Nc1nnc(-c2ccc3c(c2)CCCC3)o1)c1c(F)cccc1F	8	-3	86	68*[inhibitor]	-1.1	4	102	3	108
C[C@@H](NC(=O)c1coc(=O)c(Br)c1)c1ccccc1	7	-3	100	95	-1.8	-2	x	x	x
CSCC[C@H](NC(=O)c1cccc(S(=O)(=O)N2CCCCC2)c1)c1nc2ccccc2[nH]1	-6	x	x	x	x	-7	x	x	x
CCCc1cc(=O)oc2cc(C)cc(OCC(=O)Nc3ccc(CN4CCOCC4)cc3)c12	11	2	110	103	x	-12	x	x	x
COc1ccc(NC(=O)N(C)C[C@H]2Oc3ccc(NS(=O)(=O)c4c(C)noc4C)cc3C(=O)N([C@H](C)CO)C[C@@H]2C)cc1	-1	x	x	x	x	-13	x	x	x
CN(CC(=O)N1CCN(c2ccccn2)CC1)S(=O)(=O)c1ccc2ccccc2c1	-2	-7	92	95	-0.68	-21	x	x	x
Cc1cc(C)nc(-n2ncc3c2CC(c2ccccc2C)CC3=O)n1 (stereo not drawn)	2	0	103	137*	-0.66	-7	103	0	102
CCCCCCCCCCCCCCCC[n+]1cccc2ccccc21	28	9	157*	133*	-5.2*	51*	252*	165*	112
COCc1cc(C)nc(OCC(=O)N/N=C/c2ccccc2O)c1C#N	-6	188*	85	92	0.59	-3	98	0	99
CC(C)(C)c1cc(NCCCn2ccnc2)n2ncc(-c3ccc(Cl)cc3)c2n1	2	37*	157*	98	1.9	23	158	37	113
